Measured values reported in publication PMC11245987 (Computational and Structural Biotechnology Journal, 2024).
One block for each compound: values may come before it.

Key:
CTSL [1] = biological target: T1, CTSL (Homo sapiens, UniProt P07711); test: CTSL activity test, cell-free system; assay type: biochemical; conditions: for inhibition at 100 µM: read-out: inhibition of CTSL
CTSL [2] = biological target: T1, CTSL; test: Enzyme kinetics of CTSL; assay type: biochemical; conditions: for inhibition mechanism: 6.25 µM to 100 µM, both Km and Vmax decreased
Method in brief: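 A standard-curve conversion factor turned signal into velocity. Values were corrected by subtracting the […] and fitted to Michaelis-Menten. Lineweaver–Burk plots gave the inhibition mechanism. Mean ± SEM.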

T1 sequence (P07711 114-288 limits assumed): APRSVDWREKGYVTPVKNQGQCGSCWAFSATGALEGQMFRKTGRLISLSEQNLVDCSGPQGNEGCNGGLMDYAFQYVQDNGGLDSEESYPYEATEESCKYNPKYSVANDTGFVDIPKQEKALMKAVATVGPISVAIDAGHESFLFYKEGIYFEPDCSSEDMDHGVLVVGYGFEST
T1 sequence (P07711 292-333 limits assumed): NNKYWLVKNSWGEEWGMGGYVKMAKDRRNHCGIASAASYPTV

SMILES: O=C(N[C@H](COC(=O)[C@H](Cc1ccccc1)NC(=O)c1ccccc1)Cc1ccccc1)c1ccccc1 [Asperphenamate]
inhibition at 100 µM (CTSL [1]): > 90%

SMILES: Cc1c(O)c(C)c2c(c1O)C(=O)C[C@@H](c1ccc(O)cc1)O2 [Farrerol]
inhibition at 100 µM (CTSL [1]): > 90%

SMILES: O=C(/C=C/c1ccc(O)cc1)c1c(O)cc(O)cc1O [Naringenin chalcone]
inhibition at 100 µM (CTSL [1]): > 90%

SMILES: CC1=CC(=O)c2c(O)cccc2C1=O [Plumbagin]
inhibition mechanism (CTSL [2]): uncompetitive inhibition mechanism
Vmax (CTSL [2]; inhibitor 6.25 μM): 321.7 ± 13.9 Rlu/min
Vmax (CTSL [2]; inhibitor 12.5 μM): 277.5 ± 15.6 Rlu/min
Vmax (CTSL [2]; inhibitor 25 μM): 270.5 ± 11.2 Rlu/min
Vmax (CTSL [2]; inhibitor 50 μM): 216.8 ± 20.5 Rlu/min
Vmax (CTSL [2]; inhibitor 100 μM): 12.3 ± 2.4 Rlu/min
IC50 (CTSL [1]): 31.3 µM
inhibition at 100 µM (CTSL [1]): > 90%

The remaining lines, values ahead:

inhibition at 100 µM (CTSL [1]): > 90%
SMILES: COc1cc(O)cc(O)c1C(=O)/C=C/c1ccccc1 [(E)-Cardamonin]

inhibition mechanism (CTSL [2]): uncompetitive inhibition mechanism
Vmax (CTSL [2]; inhibitor 6.25 μM): 194.8 ± 9.2 Rlu/min
Vmax (CTSL [2]; inhibitor 12.5 μM): 181.3 ± 32.9 Rlu/min
Vmax (CTSL [2]; inhibitor 25 μM): 136.9 ± 27.6 Rlu/min
Vmax (CTSL [2]; inhibitor 50 μM): 103.1 ± 2.2 Rlu/min
Vmax (CTSL [2]; inhibitor 100 μM): 39.9 ± 0.2 Rlu/min
IC50 (CTSL [1]): 9.6 µM
inhibition at 100 µM (CTSL [1]): > 90%
SMILES: CC1(C)CCC2=C(O1)c1ccccc1C(=O)C2=O [Beta-Lapachone]

inhibition at 100 µM (CTSL [1]): > 90%
SMILES: COc1cc(O)c(C(=O)/C=C/c2ccccc2)c(OC)c1 [Flavokawain B]

inhibition at 100 µM (CTSL [1]): > 90%
SMILES: O=CCc1ccccc1 [Phenylacetaldehyde]
